How the values were obtained:
Rattus norvegicus [1] = test: Blockade of D-Trp[34]-NPY-induced food intake in po dosed rat; format: functional
[2] = molecular target: Neuropeptide Y receptor type 5 (Homo sapiens, UniProt Q15761); test: Displacement of [125]PYY from human chimeric NPY Y5 receptor expressed in CHOK1 cells; format: cell-based; settings: cho-k1
In short: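 Binding to human chimeric Y5 receptor expressed in CHO-K1 cells; Ki values are the average of two determinations.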

Rattus norvegicus [3] = test: Reduction in body weight gain in po dosed Sprague-Dawley DIO rat after 28 days relative to control; format: functional, organism-based
In short: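 DIO rats weighing 700–800 g at start, n = 12/group, food and water ad libitum. Compound admixed into low fat diet for 28 days; delivered doses (1, 3 or 10 mg/kg/day) calculated from food consumption. Body composition by DEXA scanning, expressed as percent change from day 0 baseline; average plasma levels taken at the 10 mg/kg/day dose.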

[4] = Inhibition of chloride channel at 10 uM
In short: (§1)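 Counterscreen panel of 60 receptors, enzymes and ion channels; inhibition of binding measured at 10 µM.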

[5] = Bioavailability in po dosed rat; format: ADME, organism-based; settings: in vivo
[6] = molecular target: T1, 5-hydroxytryptamine receptor 3A (Homo sapiens) (UniProt P46098); test: Inhibition of 5HT3 receptor at 10 uM; in short: as §1
T1 sequence (whole entry): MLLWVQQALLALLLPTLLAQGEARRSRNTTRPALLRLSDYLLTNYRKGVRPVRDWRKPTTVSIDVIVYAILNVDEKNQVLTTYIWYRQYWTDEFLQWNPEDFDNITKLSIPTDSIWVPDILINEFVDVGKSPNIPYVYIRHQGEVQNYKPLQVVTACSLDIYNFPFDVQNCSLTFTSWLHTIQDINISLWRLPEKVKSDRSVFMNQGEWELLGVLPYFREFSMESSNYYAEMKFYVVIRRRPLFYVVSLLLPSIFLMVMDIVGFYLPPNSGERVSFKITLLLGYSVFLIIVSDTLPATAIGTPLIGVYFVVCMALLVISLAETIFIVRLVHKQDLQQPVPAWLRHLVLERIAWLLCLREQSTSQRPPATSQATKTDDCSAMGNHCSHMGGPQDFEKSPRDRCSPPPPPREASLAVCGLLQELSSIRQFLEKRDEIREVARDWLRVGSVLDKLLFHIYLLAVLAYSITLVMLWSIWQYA

[7] = molecular target: 5-hydroxytryptamine receptor 2A (Homo sapiens) (UniProt P28223); test: Inhibition of 5HT2A receptor at 10 uM; in short: as §1
5-hydroxytryptamine receptor 2A (Homo sapiens), sequence (P28223 whole entry): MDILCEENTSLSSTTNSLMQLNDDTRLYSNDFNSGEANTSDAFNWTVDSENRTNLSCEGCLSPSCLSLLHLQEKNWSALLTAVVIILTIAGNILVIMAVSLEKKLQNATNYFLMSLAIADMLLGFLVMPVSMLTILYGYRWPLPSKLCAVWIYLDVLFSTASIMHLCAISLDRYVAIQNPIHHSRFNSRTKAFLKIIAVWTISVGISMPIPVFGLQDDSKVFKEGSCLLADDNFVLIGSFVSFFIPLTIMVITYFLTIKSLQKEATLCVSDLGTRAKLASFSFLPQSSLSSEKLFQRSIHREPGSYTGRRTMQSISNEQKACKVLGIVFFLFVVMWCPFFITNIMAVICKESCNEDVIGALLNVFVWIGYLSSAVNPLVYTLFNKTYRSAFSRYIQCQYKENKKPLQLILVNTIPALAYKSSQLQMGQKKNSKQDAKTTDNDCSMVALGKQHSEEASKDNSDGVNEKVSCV

[8] = Inhibition of sodium channel at 10 uM; in short: as §1

Neuropeptide Y receptor type 5, sequence (Q15761 whole entry, looked up): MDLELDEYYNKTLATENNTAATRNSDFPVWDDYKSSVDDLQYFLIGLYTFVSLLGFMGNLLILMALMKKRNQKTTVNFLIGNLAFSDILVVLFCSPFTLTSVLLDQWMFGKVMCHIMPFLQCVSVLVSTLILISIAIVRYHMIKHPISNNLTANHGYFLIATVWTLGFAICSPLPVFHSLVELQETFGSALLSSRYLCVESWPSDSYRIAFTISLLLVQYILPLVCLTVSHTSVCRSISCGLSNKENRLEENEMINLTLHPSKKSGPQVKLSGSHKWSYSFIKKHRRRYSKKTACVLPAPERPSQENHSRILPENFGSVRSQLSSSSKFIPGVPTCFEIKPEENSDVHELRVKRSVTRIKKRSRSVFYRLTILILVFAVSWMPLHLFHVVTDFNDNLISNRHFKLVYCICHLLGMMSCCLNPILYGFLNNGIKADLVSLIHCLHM

## CC(=O)N1CCC(N(C)C(=O)N[C@H]2CC[C@H](c3cc(F)cc(F)c3)CC2)CC1
Rattus norvegicus [1]
  ED50: 2.3 mg/kg
[2]
  Ki: 1.8 nM
Rattus norvegicus [3]
  Activity: Dose-dependent effect
[4]
  inhibition: < 25%
[5]
  bioavailability: 100%
[6]
  inhibition: < 10%
[7]
  inhibition: < 10%
[8]
  inhibition: < 25%

From ChEMBL document CHEMBL1143109, “Discovery of novel orally active ureido NPY Y5 receptor antagonists” (Bioorg Med Chem Lett, 2008)
